This passage reports IC50 results from article PMC9220501 (Chemico-Biological Interactions, 2022).

Each structure is given as a SMILES string.

Holding throughout (type): cell-based
The test system of experiment [1] is cervical adenocarcinoma HeLa. Kind of experiment: MTT cytotoxicity assay, HeLa. The settings on record: Homo sapiens, 72 h, read-out: IC50 HeLa.
Experiment [2] deals with chronic myelogenous leukemia K562 cells. Briefly: MTT cytotoxicity assay, K562. The settings on record: Homo sapiens, K562, 72 h, read-out: IC50 K562. (Tetrazolium assays rely on reduction of a dye to a coloured formazan, in cell work by metabolically active cells.)
Another experiment has as its system lung fibroblasts MRC-5. Kind of experiment: MTT cytotoxicity assay, normal MRC-5. The settings on record: Homo sapiens, MRC5, 72 h, read-out: IC50 MRC-5.
The test system of a further experiment is malignant melanoma A375. Kind of experiment: MTT cytotoxicity assay, A375. The settings on record: Homo sapiens, A-375, 72 h, read-out: IC50 A375. In short, it runs like this:
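A375 cells were kept in RPMI 1640 with 10% FBS, 2 mM L-glutamine, 25 mM HEPES and penicillin-streptomycin at 37 °C and 5% CO2. Cells were seeded at 3000 per well and allowed to adhere for 20 h. They were treated for 72 h, and survival was read by MTT. IC50 is the mean ± SD of three independent experiments.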

Experiment [3] relates to colon adenocarcinoma LS174. Briefly: MTT cytotoxicity assay, LS174. The settings on record: Homo sapiens, LS174, 72 h, read-out: IC50 LS174.
The next experiment relates to lung carcinoma A549. Briefly: MTT cytotoxicity assay, A549. To be noted: Homo sapiens, A549, 72 h, read-out: IC50 A549.

As a reminder, the IC50 is the midpoint of a concentration-inhibition curve. For the molecule `COC(=O)C1=C(C)N(C)C(=S)NC1c1ccccc1` (centres unmarked) [4a, Methyl 1,2,3,4-tetrahydro-1,6-dimethyl-2-thioxo-4-phenylpyrimidine-5-carboxylate], the half-maximal inhibitory concentration (IC50) in experiment [1] is 128 ± 15.4 µM; in experiment [2], 163 ± 4.62 µM; in the experiment with lung fibroblasts MRC-5, 92.97 ± 0.59 µM; in the experiment with malignant melanoma A375 it was 123 ± 7.17 µM; in experiment [3], 170.5 ± 1.28 µM.
Consider `COC(=O)C1=C(C)N(C)C(=S)NC1c1ccc(Cl)cc1` (centres unmarked) [4b, Methyl 4-(4′-chlorophenyl)-1,2,3,4-tetrahydro-1,6-dimethyl-2-thioxopyrimidine-5-carboxylate], for which the IC50 in experiment [1] was 81.8 ± 9.57 µM; in experiment [2], 95.9 ± 1.85 µM; in the experiment on lung fibroblasts MRC-5, 28.2 ± 0.32 µM; in the experiment with malignant melanoma A375, 102 ± 6.26 µM; in experiment [3], 153 ± 9.08 µM; with lung carcinoma A549 it was 123 ± 6.05 µM.
Take `COC(=O)C1=C(C)N(C)C(=S)NC1c1ccc([N+](=O)[O-])cc1` (centres unmarked) [4c, Methyl 4-(4′-nitrophenyl)-1,2,3,4-tetrahydro-1,6-dimethyl-2-thioxopyrimidine-5-carboxylate]: the IC50 in experiment [1] was determined as 122 ± 12.8 µM; in experiment [2], 193 ± 3.75 µM; in the experiment on lung fibroblasts MRC-5, 88.9 ± 6.31 µM; with malignant melanoma A375 it was 158 ± 7.84 µM; in experiment [3], 185 ± 5.5 µM.
Taken in the same sequence, the figures for `COC(=O)C1=C(C)N(C)C(=S)NC1c1ccc(C(=O)O)cc1` (centres unmarked) [4d, 4-(5-(methoxycarbonyl)-1,2,3,4-tetrahydro-1,6-dimethyl-2-thioxopyrimidin-4-yl)benzoic acid] were 139 ± 7.64 µM, 195 ± 7.62 µM, 169 ± 8.98 µM, 199.6 ± 0.59 µM and more than 200 µM.
With `COC(=O)C1=C(C)N(C)C(=S)NC1c1ccc(O)c(OC)c1` (centres unmarked) [4e, Methyl 1,2,3,4-tetrahydro-4-(4′-hydroxy-3′-methoxyphenyl)-1,6-dimethyl-2-thioxopyrimidine-5-carboxylate], the IC50 is 157 ± 6.52 µM in experiment [1]; 197 ± 0.54 µM in experiment [2]; 114 ± 2.36 µM in the experiment with lung fibroblasts MRC-5; 176 ± 2.9 µM with malignant melanoma A375; 196 ± 2.87 µM in experiment [3].
